This note sets out measurements from ChEMBL document CHEMBL1155063 (Bioorg Med Chem, 2008).

What is called viability is a read-out of living cells in per cent, often relative to untreated cells. What is called cell viability is a read-out of living cells in per cent, often relative to untreated cells. For orientation: residual activity means the signal under treatment as a percentage of the control signal.

Data set [1] is described as follows: Cytotoxicity against human H1299 cells at 100 uM after 48 hrs by MTT assay realtive to control. The class given is functional. The note with it: NCI-H1299, 48 h. In a few lines:
(§1)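 H1299 non-small-cell lung cells were kept in RPMI 1640 with 10% FBS and penicillin/streptomycin at 37 °C under 5% CO2. About 2 × 10^3 cells per well were pre-incubated for 24 h. Compound was added from freshly made DMSO solution diluted in complete medium and left for 48 h. MTT was then added for 4 h at 37 °C, followed by 20% SDS/50% DMF lysis buffer for 16 h at 37 °C, and absorbance read at 550 nm.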

Data set [2] is described as follows: Cytotoxicity against human H1299 cells at 10 uM after 48 hrs by MTT assay realtive to control. The note with it: NCI-H1299, 48 h. In kind it is functional. A digest of the protocol: as §1
Data set [3] in a line: Cytotoxicity against human TERT immortalized BJ1 cells at 100 uM after 48 hrs by MTT assay relative to control. The class given is cell-based, BJ. In a few lines: (§2)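 hTERT-immortalized BJ1 fibroblasts were grown in DMEM with 10% FCS, 1 mM pyruvate and 4 mM […]. Cells (about 2 × 10^3 per well) were seeded and held 24 h at 37 °C. Compounds were freshly dissolved in DMSO, diluted into medium and left on the cells 48 h. MTT was added for 4 h, then SDS/DMF lysis buffer for 16 h. Absorbance was read at 550 nm and expressed relative to untreated cells (100%).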
A general note: Tetrazolium assays rely on reduction of a dye to a coloured formazan, in cell work by metabolically active cells.

Data set [4] can be described thus: Cytotoxicity against human TERT immortalized BJ1 cells at 10 uM after 48 hrs by MTT assay relative to control. The class given is cell-based, BJ. A digest of the protocol: as §2
Data set [5] can be described thus: Cytotoxicity against human TERT immortalized BJ1 cells at 1 uM after 48 hrs by MTT assay relative to control. In kind it is cell-based, BJ. A digest of the protocol: as §2
The nature of data set [6]: Cell viability of human H1299 cells at 1 uM after 48 hrs by MTT assay relative to control. The note with it: NCI-H1299, 48 h.
In data set [7] the target is T1, Telomerase reverse transcriptase (Homo sapiens, UniProt O14746). In words: Effect on human TERT expressed in BJ1 cells at 1 uM after 24 hrs by SEAP assay realtive to control. The note with it: BJ.
In data set [8] the target is T1, Telomerase reverse transcriptase. In words: Effect on human TERT expressed in BJ1 cells at 10 uM after 24 hrs by SEAP assay relative to control. Conditions: BJ.
For data set [9] the target is unchanged. In words: Effect on human TERT expressed in H1299 cells at 1 uM after 24 hrs by SEAP assay relative to control.
For data set [10] the target is unchanged. In words: Effect on human TERT expressed in BJ1 cells at 100 uM after 24 hrs by SEAP assay relative to control. The note with it: BJ.
For data set [11] the target is unchanged. In words: Effect on human TERT expressed in H1299 cells at 10 uM after 24 hrs by SEAP assay relative to control.
For data set [12] the target is unchanged. In words: Effect on human TERT expressed in H1299 cells at 100 uM after 24 hrs by SEAP assay relative to control.
For data set [13] the target is unchanged. In words: Inhibition of telomerase in human H1299 cells at 1 to 20 uM by TRAP assay. In kind it is cell-based. In a few lines: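 Modified TRAP assay using 2 µg total lysate from H1299 lung cancer cells as the telomerase source. Compounds were tested at 1, 5, 10 and 20 µM. Products were resolved on 10% polyacrylamide gels and stained with SYBR Green. A Taq-polymerase internal control was included, along with positive and negative controls.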

The source made the active and inactive calls. The calls are words filed in the database; no cut-off is given here.

T1 sequence (O14746 whole entry): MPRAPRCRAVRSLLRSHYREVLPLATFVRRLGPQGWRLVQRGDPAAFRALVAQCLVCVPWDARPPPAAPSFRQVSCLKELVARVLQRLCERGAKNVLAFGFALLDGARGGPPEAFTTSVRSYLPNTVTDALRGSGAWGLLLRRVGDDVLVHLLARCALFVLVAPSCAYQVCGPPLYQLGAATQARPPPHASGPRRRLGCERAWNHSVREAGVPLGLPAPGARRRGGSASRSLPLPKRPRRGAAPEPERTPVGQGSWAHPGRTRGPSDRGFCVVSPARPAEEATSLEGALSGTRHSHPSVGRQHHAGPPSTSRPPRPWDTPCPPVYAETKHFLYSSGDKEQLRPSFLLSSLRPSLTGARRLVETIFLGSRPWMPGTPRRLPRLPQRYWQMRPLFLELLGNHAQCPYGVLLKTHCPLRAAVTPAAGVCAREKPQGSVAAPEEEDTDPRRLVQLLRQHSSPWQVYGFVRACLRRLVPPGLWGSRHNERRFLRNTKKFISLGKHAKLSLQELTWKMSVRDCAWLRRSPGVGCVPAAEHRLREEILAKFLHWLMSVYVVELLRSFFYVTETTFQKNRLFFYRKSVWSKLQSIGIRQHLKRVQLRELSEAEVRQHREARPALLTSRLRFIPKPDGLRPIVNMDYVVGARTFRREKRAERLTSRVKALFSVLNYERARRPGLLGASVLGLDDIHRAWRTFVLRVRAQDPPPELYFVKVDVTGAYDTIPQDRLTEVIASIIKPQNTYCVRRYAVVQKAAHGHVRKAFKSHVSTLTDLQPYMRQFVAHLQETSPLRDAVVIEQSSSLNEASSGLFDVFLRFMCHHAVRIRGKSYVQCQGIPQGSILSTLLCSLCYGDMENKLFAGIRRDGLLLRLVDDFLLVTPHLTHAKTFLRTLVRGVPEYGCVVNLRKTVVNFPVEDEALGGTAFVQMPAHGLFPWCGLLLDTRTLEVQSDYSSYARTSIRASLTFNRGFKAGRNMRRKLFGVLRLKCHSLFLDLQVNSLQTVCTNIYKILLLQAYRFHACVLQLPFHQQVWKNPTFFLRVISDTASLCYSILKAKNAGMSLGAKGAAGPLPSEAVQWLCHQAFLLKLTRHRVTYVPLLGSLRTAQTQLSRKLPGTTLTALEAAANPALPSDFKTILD

Take `O=C(CCCCl)Nc1ccc2c(c1)C(=O)c1cc(NC(=O)CCCCl)ccc1C2=O`: the viability at 100 µM in data set [1] amounted to 22%. Also, in [2], the viability at 10 µM came out at 40%. The viability at 48 h, 100 µM in data set [3] is 58%. The viability at 48 h, 10 µM in data set [4] turned out to be 62%. Moreover, the viability at 48 h, 1 µM in [5] was 72%. In data set [6], the cell viability at 1 µM was determined as 84%. The residual activity in data set [7] is 13%; in data set [8], 42%; in data set [9], 88%; in data set [10], 75%; in data set [11], 86%; in [12] it was 78%.

For the compound `CCNCC(=O)Nc1ccc2c(c1)C(=O)c1cc(NC(=O)CNCC)ccc1C2=O`, the viability at 100 µM in [1] was determined as 3%. Also, the viability at 10 µM in [2] was determined as 24%. In addition, the viability at 48 h, 100 µM in data set [3] is 37%. The viability at 48 h, 10 µM in data set [4] was 56%. The viability at 48 h, 1 µM in data set [5] is 72%. Further, in [6], the cell viability at 1 µM was 52%. The residual activity is 90% in data set [7]; 41% in data set [8]; 60% in [9]; 17% in data set [10]; 35% in [11]; 34% in [12].

Turning to `O=C(CCN1CCNCC1)Nc1ccc2c(c1)C(=O)c1cc(NC(=O)CCN3CCNCC3)ccc1C2=O`, the result in data set [13] was Active. Also, in [1], the viability at 100 µM is 102%. Further, the viability at 10 µM in [2] is 94%. Further, in data set [3], the viability at 48 h, 100 µM was 88%. Further, in data set [4], the viability at 48 h, 10 µM worked out at 100%. In addition, the viability at 48 h, 1 µM in data set [5] turned out to be 96%. Besides, the cell viability at 1 µM in data set [6] was determined as 97%. Besides, the residual activity stood at 118% in data set [8]; 75% in data set [9]; 131% in data set [10]; 71% in [11]; 71% in [12].

As to `O=C1c2ccc(NC(=O)C3CCCC3)cc2C(=O)c2cc(NC(=O)C3CCCC3)ccc21`, the viability at 100 µM in data set [1] was found to be 42%. For the same compound, the viability at 10 µM in data set [2] amounted to 77%. Moreover, the viability at 48 h, 100 µM in data set [3] was determined as 58%. Moreover, the viability at 48 h, 10 µM in data set [4] came to 68%. In addition, the viability at 48 h, 1 µM in data set [5] was determined as 77%. Also, in data set [6], the cell viability at 1 µM stood at 91%. Further, the residual activity was found to be 137% in data set [7]; 130% in data set [8]; 83% in data set [9]; 108% in data set [10]; 87% in data set [11]; 85% in data set [12].

Turning to `O=C(Cc1ccccc1)Nc1ccc2c(c1)C(=O)c1cc(NC(=O)Cc3ccccc3)ccc1C2=O`, the viability at 100 µM in data set [1] came out at 75%. Also, the viability at 10 µM in data set [2] was 96%. For the same compound, the viability at 48 h, 100 µM in [3] was determined as 86%. Further, in [4], the viability at 48 h, 10 µM was 80%. Further, the viability at 48 h, 1 µM in data set [5] worked out at 93%. Also, the cell viability at 1 µM in data set [6] stood at 106%. Besides, the residual activity in data set [7] was 85%; in data set [8], 79%; in data set [9], 97%; in data set [10] it was 40%; in data set [11], 91%; in data set [12], 80%.

On to `O=C(CN1CCCCC1)Nc1ccc2c(c1)C(=O)c1cc(NC(=O)CN3CCCCC3)ccc1C2=O`, for which, in [1], the viability at 100 µM was determined as 35%. Moreover, in [2], the viability at 10 µM amounted to 37%. In addition, in [3], the viability at 48 h, 100 µM was found to be 22%. In [4], the viability at 48 h, 10 µM was 78%. The viability at 48 h, 1 µM in data set [5] is 89%. Moreover, the cell viability at 1 µM in data set [6] worked out at 50%. For the same compound, the residual activity turned out to be 118% in data set [7]; 121% in data set [8]; 74% in data set [9]; 103% in [10]; 69% in data set [11]; 63% in data set [12].

In the case of `CCN(CC)CC(=O)Nc1ccc2c(c1)C(=O)c1cc(NC(=O)CN(CC)CC)ccc1C2=O`, the viability at 100 µM in [1] stood at 25%. Further, the viability at 10 µM in data set [2] turned out to be 47%. Further, in data set [3], the viability at 48 h, 100 µM was determined as 50%. Further, in data set [4], the viability at 48 h, 10 µM was found to be 67%. The viability at 48 h, 1 µM in data set [5] worked out at 116%. The cell viability at 1 µM in data set [6] amounted to 101%. The residual activity in [7] stood at 26%; in data set [8], 131%; in data set [9], 90%; in data set [10], 116%; in [11], 61%; in [12], 37%.

`CCNCCC(=O)Nc1ccc2c(c1)C(=O)c1cc(NC(=O)CCNCC)ccc1C2=O`: the outcome in [13] was Active. Besides, in [1], the viability at 100 µM was determined as 34%. Further, the viability at 10 µM in data set [2] amounted to 59%. Also, in data set [3], the viability at 48 h, 100 µM was 42%. Besides, the viability at 48 h, 10 µM in [4] was 73%. The viability at 48 h, 1 µM in data set [5] turned out to be 82%. For the same compound, the cell viability at 1 µM in data set [6] came out at 86%. The residual activity in [9] came out at 68%; in data set [10], 97%; in data set [11], 33%; in [12], 22%.

Consider `CCCCNCCC(=O)Nc1ccc2c(c1)C(=O)c1cc(NC(=O)CCNCCCC)ccc1C2=O`, for which the viability at 100 µM in [1] came to 14%. The viability at 10 µM in data set [2] was 52%. Besides, the viability at 48 h, 100 µM in [3] was 40%. The viability at 48 h, 10 µM in data set [4] amounted to 70%. Besides, the viability at 48 h, 1 µM in [5] turned out to be 80%. For the same compound, in data set [6], the cell viability at 1 µM came to 82%. Also, the residual activity in data set [7] was found to be 88%; in [8] it was 95%; in data set [9] it was 56%; in data set [10], 111%; in data set [11] it was 33%; in data set [12], 22%.

With `O=C1c2ccc(NC(=O)C3CCCCC3)cc2C(=O)c2cc(NC(=O)C3CCCCC3)ccc21`, in data set [1], the viability at 100 µM came out at 52%. Also, the viability at 10 µM in data set [2] is 63%. Also, the viability at 48 h, 100 µM in [3] came out at 64%. The viability at 48 h, 10 µM in [4] was 76%. The viability at 48 h, 1 µM in data set [5] was found to be 87%. The cell viability at 1 µM in [6] is 90%. The residual activity in data set [7] was determined as 14%; in data set [8], 14%; in data set [9], 96%; in data set [10], 22%; in data set [11], 93%; in data set [12] it was 80%.

Turning to `CCCNCCC(=O)Nc1ccc2c(c1)C(=O)c1cc(NC(=O)CCNCCC)ccc1C2=O`, the outcome in data set [13] was Active. Besides, in [1], the viability at 100 µM amounted to 13%. The viability at 10 µM in [2] was 50%. In addition, the viability at 48 h, 100 µM in [3] is 38%. In addition, the viability at 48 h, 10 µM in [4] was 65%. For the same compound, in data set [5], the viability at 48 h, 1 µM was found to be 75%. Besides, in data set [6], the cell viability at 1 µM was determined as 80%. Further, the residual activity in [8] was 133%; in [9], 52%; in data set [11], 22%; in data set [12], 13%.

For the compound `CCC(=O)Nc1ccc2c(c1)C(=O)c1cc(NC(=O)CC)ccc1C2=O`, the viability at 100 µM in data set [1] amounted to 35%. The viability at 10 µM in data set [2] came to 38%. The viability at 48 h, 100 µM in data set [3] came to 48%. For the same compound, the viability at 48 h, 10 µM in data set [4] is 57%. Besides, the viability at 48 h, 1 µM in [5] came out at 77%. The cell viability at 1 µM in [6] was 70%. Also, the residual activity in data set [7] amounted to 78%; in data set [8] it was 64%; in [9] it was 90%; in data set [10], 51%; in data set [11], 95%; in data set [12] it was 85%.
